# From ChEMBL document CHEMBL4513216, “Probing the Open Global Health Chemical Diversity Library for Multistage-Active Starting Points for Next-Generation Antimalarials” (ACS Infect Dis, 2020)
# Test: Toxicity liver stage against HepG2, at 10uM
# Type: cell-based
# Parameters: test concentration 10 uM, cell line HepG2-A16-CD81EGFP
# Conditions: human, HepG2-A16-CD81EGFP cells; read-out: INHIBITION
# In short: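 Uninfected HepG2-A16-CD81EGFP cells, 3 × 10^3 per well, 1536-well, plated on prespotted compound at 10 μM final, parasite-free screening media added to match infected plates; puromycin 10 μM positive, DMSO 0.5% negative; run in parallel with 48 h PbLuc assay at 37 °C, 5% CO2; viability by CellTiter-Glo luminescence, normalized to controls.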
row,Compound,cytotoxicity at 10 µM [%]
1,Cc1c(C)n2c(SCC(=O)N3CCCC3)nnc2[nH]c1=O,2.4
2,N#Cc1c2n(c3c(=O)[nH]cnc13)CCCC2,2.45
3,CN1C[C@@H](NC(=O)CC(C)(C)C)C[C@H]1c1nc(-c2cnccn2)no1,3.08
4,CN(Cc1ccccc1)C(=O)Cn1nc(N2CCSCC2)ccc1=O,0.585
5,COCCNC(=O)C1CC(=O)N(c2n[nH]c3cccc(F)c23)C1 (stereo unspecified),3.23
6,O=C(O)c1ccc(N2CCC(Cc3ccccc3)CC2)nn1,-6.14
7,CC(=O)NCC(Cc1cccc(F)c1)n1cccc1 (stereo unspecified),-5.36
8,Cn1nnn(-c2ccc(NS(=O)(=O)c3ccc(F)c(Cl)c3)cc2)c1=O,-4.57
9,O=C(c1nnn(-c2ccc(F)cc2)n1)N1CCC(O)CC1,5.86
10,O=C(c1nnn(-c2ccc(Cl)cc2)n1)N(CCO)Cc1ccccc1,-1.9
11,O=C(c1cnccn1)N1CC(S(=O)(=O)c2ccc(Cl)cc2)C1,-2.3
12,Cc1nc(N2CCCC2)nc2c1CCN(C(=O)N1CCCC1)CC2,1.82
13,CCN(C)C(=O)c1cc(-c2cn(C(C)C)cn2)n2ccccc12,-1.16
14,CN1C(=O)CC2(CCNCC2)c2ccccc21,-3.92
15,COc1cccc(N2CC3(CCN(c4cnccn4)C3)CC2=O)c1 (stereo unspecified),0.0227
16,CN(C)C(=O)c1ccn(-c2ccc3ccccn23)n1,6.98
17,C1CC(CN2C[C@@H]3C[C@@H](c4nnc(C5CC5)o4)O[C@@H]3C2)C1,14.9
18,CCOc1cccc(CNc2ccccc2Cl)c1O,-2.52
19,Cn1cccc1CNC(=O)CCCc1nnc2ccccn12,-5.77
20,O=C(c1cn(-c2cc(N3CCOCC3)ncn2)cn1)N1CCSCC1,-18.3
21,Cc1cccc(CS(=O)(=O)NCC(O)Cc2ccccc2)c1 (stereo unspecified),-19.5
22,O=C(NCCc1ccccc1)C1CCCN(c2ccc3nncn3n2)C1 (stereo unspecified),25.9
23,O=C(O)c1cc2c(nc1O)CC(c1cccc(Cl)c1)CC2=O (stereo unspecified),9.56

row,Compound,cytotoxicity at 10 µM [%]
1,COc1cccc2c1ccn2CCC(=O)N1CCCC(C(=O)O)C1 (stereo unspecified),2.11
2,CNc1nc2c(s1)C(c1cccc(F)c1F)CC(=O)N2 (stereo unspecified),-2.15
3,CC(C)n1cc(N2CC(C(=O)N3CCC(C(N)=O)CC3)CC2=O)cn1 (stereo unspecified),-4.51
4,COCCCNC(=O)c1cc(C(C)C)nc(N2CCCC2)n1,6.5
5,Cc1nc(C(=O)N2CCOC(Cc3ccc(F)cc3)C2)co1 (stereo unspecified),-1.39
6,Fc1ccccc1CN1CCC(c2noc(-c3ccccn3)n2)CC1,-1.39
7,COc1cccc(-c2ccnc(C3CCNCC3)c2)c1,56.4
8,O=c1c(Cc2ccccc2)c(O)ccn1Cc1cccs1,10.2
9,O=C(COC1CCCCC1)Nc1ccn(Cc2cccnc2)n1,5.17
10,CCN(CC(=O)Nc1cc(C(C)(C)C)no1)Cc1ccc(Cl)s1,6.13
11,CC(C)N1C(=O)CN(CCCO)CC1(C)C,2.04
12,CCc1ccc(C(NC(=O)CCS(C)(=O)=O)C(C)(C)C)o1 (stereo unspecified),-3.58
13,Cc1nc2cc(F)cc(C(=O)N3CCN(CCO)CC3)c2nc1C,-3.31
14,Clc1cncc(N2CCN(Cc3ccon3)CC2)n1,6.94
15,Cc1nc(CN2CCc3ccc(S(N)(=O)=O)cc32)oc1C,2.63
16,CN(CCOCC1CC1)C(=O)Nc1ccc(C#N)c(Cl)c1,-11.1
17,CCc1ccc(C(=O)N2CCCCC2CNS(C)(=O)=O)o1 (stereo unspecified),-0.95
18,COc1ccc(Cl)cc1CCNC(=O)NCc1ccncc1,2.53
19,Cc1cc(C[S+]([O-])Cc2ccccc2C)no1 (stereo unspecified),9.13
20,O=C1CCCN1CCN1CCCC(c2ccn[nH]2)C1 (stereo unspecified),-16.7
21,Cc1nnc(-c2ccc(C(=O)Nc3ccnc(N(C)C)n3)cc2)o1,-1.01
22,CCC(C)(NCC(=O)OC)c1nccs1 (stereo unspecified),-12.7
23,Cc1cc(NC(=O)[C@H]2CCCCN2C(=O)OC(C)(C)C)no1,-1.48

row,Compound,cytotoxicity at 10 µM [%]
1,Cc1cc(C)c2c(OCC(=O)NCC(O)C(F)(F)F)nn(C)c2n1 (stereo unspecified),1.3
2,COc1ccccc1CCNC(=O)NC(C)COCC(F)(F)F (stereo unspecified),8.91
3,CC(C)C(C)(O)CNc1cccc(F)c1C#N (stereo unspecified),-8.87
4,Cc1cccc(-c2c[nH]c(C3CCCN3C(=O)Cn3cc(C)cn3)n2)c1 (stereo unspecified),4.56
5,COc1ccc(N(Cc2ccco2)C(=O)COC(C)C)cc1F,-1.63
6,O=C(c1cc[nH]n1)N(Cc1ccc(F)cc1)CC1CC1,-10.8
7,OCCn1nnnc1Cc1ccc(Br)cc1,1.54
8,CNS(=O)(=O)CCCN1CCCN(Cc2ccccc2)CC1C (stereo unspecified),9.77
9,COc1cccc2c1CCN(C(=O)NCCc1nccn1C)C2,2.38
10,Cc1ccc(C(CNCC2CC2)N2CCOCC2)s1 (stereo unspecified),-13.7
11,c1ccc(OCCN2CCCC(c3noc(C4CC4)n3)C2)cc1 (stereo unspecified),2.58
12,N#Cc1ccnc(N2CCN(Cc3cccc(F)c3)CC2)c1,0.795
13,CCOc1cccc(C(C)NC(=O)N2CCC(C(N)=O)CC2)c1 (stereo unspecified),-2.95
14,COc1ccc(NC(=O)NC(C)(C)c2noc(C)n2)cc1,-3.42
15,CN(Cc1cnn(C)c1)C(=O)NC1CCS(=O)(=O)C1 (stereo unspecified),-14.4
16,CCN1CCNC(=O)C12CCN(C(=O)Cc1ccsc1)CC2,-3.31
17,Cc1cc(C)c(C(=O)N2CCN(c3ncccc3C#N)CC2)c(=O)[nH]1,-3.28
18,CCN(CC)c1ncccc1CNC(=O)c1cnn(CC)c1,-8.2
19,CCCOCCN1CCN(c2ncnc3[nH]ccc23)CC1,-6.67
20,O=C(c1ccc2ccccc2c1)C1CCCN(C(=O)Cn2cnnn2)C1 (stereo unspecified),1.54
21,CCC1(C(=O)O)CCCN(CCOCc2ccccc2)C1 (stereo unspecified),7.33
22,Cn1ccnc1-c1cn(CCCc2nnc(N)s2)nn1,10
23,O=C1CCC2(CCN(Cc3cscn3)CC2)CN1CC1CCCO1 (stereo unspecified),-5.5

row,Compound,cytotoxicity at 10 µM [%]
1,COCC(=O)N(Cc1cccnc1)CC1CCN(C2CCCC2)CC1,1.49
2,O=C(O)[C@@H]1CN(C(=O)CCN2CCCCC2)C[C@H]1c1ccccc1,1.25
3,CC(=O)N1CCCC(C(=O)NCCc2csc(-c3ccncc3)n2)C1 (stereo unspecified),5.12
4,CCCn1cnnc1CNC(=O)CC1C(=O)NCCN1CC=C(C)C (stereo unspecified),6.64
5,CCCn1cc(-c2cc(-c3ccoc3)c(C#N)c(N)n2)c(C)n1,5.48
6,Fc1ccc(C2(c3noc(CCN4CCCCO4)n3)CCOC2)cc1 (stereo unspecified),-1.54
7,CCCc1nc(C)cc(N2CCC3(CCC(=O)N(C4CC4)C3)CC2)n1,-5.31
8,Cc1nncn1CCN1C(=O)CC2(CCCC2)CC1=O,-0.745
9,CC1=NOC(C(=O)N2CCC(O)(c3ccc4nc(C)ccc4c3)CC2)C1 (stereo unspecified),2.12
10,Cc1cccc(C(=O)N2CCC(Cc3cnc4[nH]ccc4c3)CC2)n1,12.2
11,O=C1CN(c2ccc(CNC(=O)NCc3ccoc3)cc2)CCN1,-1.28
12,Cc1cnn(C2CCCN(C(=O)c3ccc(NC4CC4)nc3)C2)c1 (stereo unspecified),-19.6
13,Cc1csc(CNC(=O)N2CCCC(c3nncn3C)C2)n1 (stereo unspecified),-18.3
14,CC(C(=O)NCCCN1CCOCC1)n1cncn1 (stereo unspecified),1.4
15,COc1ccc(NC(=O)CCn2nc(-c3cccs3)oc2=O)cc1OC,-9.37
16,Cc1cccc(CN2CCN(C(=O)c3cc(C4CC4)[nH]n3)CC2)c1,-5.38
17,CCCNC(=O)CN1CCC(NC(=O)c2cc(CC)ccc2O)CC1,1.93
18,Cc1ccoc1C(=O)NCc1ccnc(OCC(F)(F)F)c1,-7.8
19,CCN(CC)C(=O)Cn1ccc2cc(NC(=O)NC3CC3)ccc21,-9.01
20,CC(NC(=O)NCCCc1n[nH]c(N)c1C#N)c1ccc(F)c(F)c1 (stereo unspecified),-10.2
21,CCN1CCN(c2ccc(CNC(=O)c3sccc3C)cn2)CC1,-17.8
22,CCc1n[nH]c(C2CN(C(=O)CCn3ccccc3=O)CCO2)n1 (stereo unspecified),0.00528
23,CN(C)c1ccc(CNC(=O)NCCc2ccccn2)cn1,-4.66

row,Compound,cytotoxicity at 10 µM [%]
1,CCn1cc(NC(=O)NCCc2ccc3c(c2)OCO3)cn1,2.04
2,COc1ncccc1C(=O)N1CCCC1c1c(C)nn(C)c1Cl (stereo unspecified),-9.35
3,Cc1cc(C(=O)N2CCCC(n3cncn3)C2)on1 (stereo unspecified),-22.5
4,NC(=O)C1CCCN1c1cc(N2CCc3ccccc3C2)ncn1 (stereo unspecified),-0.918
5,Cc1nc(CN2CCCN(C(=O)C3(C#N)CCCCC3)CC2)cs1,-9.98
6,O=C(NC1CC1)[C@H]1CN(Cc2ccc3c(c2)OCO3)C[C@H]2OCC[C@@H]12,3.56
7,C[C@H]1C(=O)NC[C@H]2CN(CCc3ccccc3)C[C@H]21,2.64
8,O=S(=O)(C1CC1)N1CCO[C@@H]2CN(Cc3cccs3)C[C@@H]2C1,-154
9,O=C1COC2(CCN(c3ccccn3)CC2)CN1,9.52
10,CS(=O)(=O)N1CC[C@]2(C[C@H](Oc3ccccn3)CO2)C1,-116
11,CCc1cnc(N2CC[C@H]3[C@@H]2CCC(=O)N3c2cccnc2)nc1,10.4
12,Cc1noc([C@@H]2C[C@@H]3CCN(CC4CCOCC4)C[C@H]3O2)n1,-130
13,CC(C)Nc1nc(O)cc(C2CC(=O)N(Cc3ccccn3)C2)n1 (stereo unspecified),-16.9
14,CCc1cnc(N2CC[C@@H]3CN(CCC(C)C)S(=O)(=O)[C@@H]3CC2)nc1,2.38
15,Cc1ccc(N[C@@H]2CN(Cc3cc(C)on3)C[C@@H]3CCCO[C@@H]32)nn1,-0.113
16,Fc1cnc(N2CCCn3c(nnc3Cn3cccc3)C2)nc1,-134
17,CCN(C)S(=O)(=O)N1C[C@H]2CC[C@@H](C1)N(Cc1cscn1)C2=O,11
18,O=c1c2c[nH]c(N3CCCCC3)nc-2cn1-c1ccc2c(c1)OCO2,15
19,O=C(c1c[nH]c(=O)c(Cl)c1)N1C[C@H]2CC[C@@H](C1)N(Cc1ccccc1)C2,-14.5
